Shown is part of a subset that was picked to be rich in hits.
A1 apoptosis 2: A1 inhibitors via caspase activation, primary screen, cell-based, luminescence, HTS, two replicates | MEF A1-2A-BIM cells, caspase-Glo luminescence, 3 h; percent of clofoctol response, DMSO zero | caspase activation, % (no concentration beside the values) | 24,000 tested, under 10 active | AID 2465, 2010; in the data active means caspase activation above about 5.9%; inconclusive means no clear call, values can overlap the other calls; inactive means below about 2.2%
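System: mouse embryonic fibroblasts co-expressing A1 and BIM (A1-2A-BIM), primed for A1 dependence; amount: 2500 cells/well; doses: 50 nL pinned compound; schedule: cells settled overnight, compound exposure 3 h at 37 °C, 5% CO2; detection: Caspase-Glo 3/7 luminescence, 1 h at room temperature; read-out: Caspase-3/7 activation, seen as rise in luminescence signal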
INS-1E rescue: protection of INS-1E cells from cytokine death, primary screen, ATP luminescence, single point; INS-1E cytokine-induced death, 48 h; normalised: neutral wells 0, positive control 100; protection from cytokine-induced ATP loss, % at 10 µM; 20,000 compounds, 0.1% hits; AID 488910, 2010;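 active means mean replicate protection from cytokine-induced ATP loss at least 50% and at least 75% of replicates each reaching 50%; inconclusive means meets only one of the two criteria, mean or replicate share; inactive means fails both the mean and replicate share criteria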
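Assay system: INS-1E rat cells / Quantity: 8000 cells per well / Medium: RPMI without phenol red, 5% FBS / Probe or stimulus: three-cytokine cocktail (IFN-γ, TNF-α, IL-1β) / Dosing: one compound concentration, pin transfer / Timing: 48 h co-treatment, 10 min post-lysis read / Technique: CellTiter-Glo luminescence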
T cruzi HTS: inhibitors of intracellular Trypanosoma cruzi, primary screen, cell-based, plate reader, single point, set 2. activity score (inhibition), % at 5.01 µM. intracellular Trypanosoma cruzi in host cells. 22,000 compounds, 4.9% hits; in the data active means activity score above about 55%; inconclusive means no clear call, values can overlap the other calls;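 further: parasites and compound incubated about four days before reading; 0% = median of neutral control wells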
Starred values were filed as active, the others as inactive; ? = inconclusive; nt = no result given.

SMILES | A1 apoptosis 2 | INS-1E rescue | T cruzi HTS
C[C@H](CO)N1C[C@H](C)[C@H](CN(C)Cc2ccc(Cl)c(Cl)c2)Oc2ccc(NS(=O)(=O)c3ccc(Cl)cc3)cc2C1=O | nt | -11 | 20
COc1ccc(NC(=O)Nc2ccc3c(c2)CC(=O)N([C@H](C)CO)C[C@H](C)[C@@H](CN(C)Cc2ccc(-c4ccccc4)cc2)O3)cc1 | 0 | nt | nt
COC(=O)CCCCCCC(=O)N/N=C/c1cccc(O)c1 | nt | -4 | -5
C[C@@H]1CN([C@H](C)CO)C(=O)c2cccc(NC(=O)NC3CCCCC3)c2O[C@@H]1CN(C)Cc1ccc(Oc2ccccc2)cc1 | -1 | -55 | 64*
CC1(C)[C@H]2CC=C(/C=N\NC(=O)c3ccccn3)[C@@H]1C2 | -1 | -6 | -1
C[C@H]1CN([C@@H](C)CO)C(=O)Cc2cc(NC(=O)CCC(F)(F)F)ccc2O[C@@H]1CN(C)Cc1ccc(C(F)(F)F)cc1 | nt | -1 | 64*
Cc1noc(C)c1NC(=O)Nc1ccc2c(c1)C(=O)N([C@@H](C)CO)C[C@@H](C)[C@@H](CN(C)C(=O)Nc1cccc3ccccc13)OCCCC[C@@H](C)O2 | 0 | nt | nt
C[C@H](CO)N1C[C@H](C)[C@@H](CN(C)Cc2ccc(C(=O)Nc3ccccc3N)cc2)Oc2c(NS(=O)(=O)c3ccccc3)cccc2C1=O | 0 | -4 | 51
C[C@H](CO)N1C[C@H](C)[C@H](CN(C)Cc2ccc(F)cc2)Oc2ncc(-c3cccc(C(F)(F)F)c3)cc2C1=O | nt | nt | 62*
CC(C)=CCC[C@H](C)C/C=N/NC(=O)CCCCC(=O)NO | 0 | 13 | 10
COc1ccc(NC(=O)N(C)C[C@@H]2Oc3ncc(-c4ccc(OC)cc4)cc3C(=O)N([C@H](C)CO)C[C@@H]2C)cc1 | nt | nt | 29
C[C@H](CO)N1C[C@H](C)[C@H](CN(C)C(=O)Cc2ccccc2)OCc2cn(nn2)CCCC1=O | 0 | -2 | -23
COc1ccc(S(=O)(=O)Nc2ccc3c(c2)CC(=O)N([C@H](C)CO)C[C@H](C)[C@H](CN(C)Cc2ccc(-c4ccccc4)cc2)O3)cc1 | -1 | -28 | 25
O=C(CCCCCCC(=O)Nc1ccccc1O)N/N=C/c1nccs1 | -1 | 7 | 3
Cc1cc(C(=O)Nc2cccc3c2O[C@H](CN(C)Cc2ccc(C(=O)Nc4ccccc4N)cc2)[C@H](C)CN([C@@H](C)CO)C3=O)n(C)n1 | nt | 60* | 28
C[C@]12CCC3C4(C=CC5(C=C4C(=O)c4cc6ccccc6s4)C[C@@H](O)CC[C@]35C)C1CC[C@@]2(O)CN1CCC(n2c(=O)[nH]c3ccccc32)CC1 (stereo partly specified) | -1 | nt | nt
Cc1ccc(S(=O)(=O)Nc2ccc3c(c2)CC(=O)N([C@@H](C)CO)C[C@@H](C)[C@@H](CN(C)Cc2ccc(Oc4ccccc4)cc2)O3)cc1 | nt | -19 | 70*
COc1ccc(CN(C)C[C@@H]2Oc3c(NC(=O)CCCCCC(=O)Nc4ccccc4N)cccc3C(=O)N([C@H](C)CO)C[C@H]2C)cc1 | 1 | nt | nt
COc1ccc(S(=O)(=O)Nc2ccc3c(c2)CC(=O)N([C@H](C)CO)C[C@H](C)[C@H](CN(C)S(=O)(=O)c2ccc(Cl)cc2)O3)cc1 | -1 | 4 | 23
C[C@@H]1CCCCO[C@@H](CN(C)Cc2ccc(C(=O)Nc3ccccc3N)cc2)[C@@H](C)CN([C@H](C)CO)C(=O)c2cc(NS(=O)(=O)c3ccc(Cl)cc3)ccc2O1 | -1 | -5 | 78*
C[C@H]1CN([C@@H](C)CO)C(=O)c2cccc(N(C)C)c2O[C@H]1CN(C)Cc1ccc(C(=O)Nc2ccccc2N)cc1 | 0 | 2 | 59*
C[C@@H]1CN([C@H](C)CO)C(=O)Cc2cc(NS(=O)(=O)c3ccc(Cl)cc3)ccc2O[C@@H]1CN(C)Cc1ccc(-c2ccccc2)cc1 | nt | -42 | 67*
Cc1ccc(S(=O)(=O)N(C)C[C@@H]2Oc3ncc(C#Cc4ccc(C(F)(F)F)cc4)cc3C(=O)N([C@H](C)CO)C[C@@H]2C)cc1 | 1 | -3 | 89*
COc1ccc(S(=O)(=O)Nc2ccc3c(c2)CC(=O)N([C@H](C)CO)C[C@H](C)[C@H](CN(C)Cc2ccc(Cl)c(Cl)c2)O3)cc1 | nt | 0 | 40
C[C@@H]1CN([C@@H](C)CO)C(=O)Cc2cc(NS(=O)(=O)c3ccc(Cl)cc3)ccc2O[C@H]1CN(C)Cc1ccccc1 | 0 | nt | nt
SMILES | A1 apoptosis 2 | INS-1E rescue | T cruzi HTS
COc1ccc(NC(=O)Nc2ccc3c(c2)CC(=O)N([C@@H](C)CO)C[C@H](C)[C@@H](CN(C)Cc2ccc(Oc4ccccc4)cc2)O3)cc1 | 0 | -40 | 62*
C[C@H]1CN([C@@H](C)CO)C(=O)Cc2cc(NC(=O)Nc3ccc4c(c3)OCO4)ccc2O[C@@H]1CN(C)Cc1ccc(C(F)(F)F)cc1 | 0 | -42 | 71*
O=C(N/N=C/c1ccc(OCc2ccccc2)cc1O)c1ccccc1O | -2 | nt | nt
C[C@H]1CN([C@@H](C)CO)C(=O)Cc2cc(NS(=O)(=O)c3ccccc3)ccc2O[C@H]1CN(C)Cc1ccc(C(F)(F)F)cc1 | nt | -1 | 48
O=C(CCCCCC(=O)Nc1ccccc1O)N/N=C/C1=CCCCC1 | 0 | nt | nt
C[C@@H]1CN([C@H](C)CO)C(=O)c2cc(NC(=O)Nc3cccc4ccccc34)ccc2O[C@@H]1CN(C)Cc1ccc(Oc2ccccc2)cc1 | nt | -20 | 29
C[C@@H]1CN([C@@H](C)CO)C(=O)c2cc(NC(=O)Nc3ccc(C(F)(F)F)cc3)ccc2O[C@@H]1CN(C)Cc1ccc(C(F)(F)F)cc1 | 0 | -62 | 52
COC(=O)CCCCCCC(=O)N/N=C/c1ccc(C#N)cc1 | nt | 4 | 3
O=C(CCCCCCC(=O)Nc1ccccc1O)N/N=C/c1ccc(O)c2ccccc12 | 1 | -1 | -3
C[C@H](CO)N1C[C@H](C)[C@@H](CN(C)Cc2ccc3c(c2)OCO3)Oc2ccc(NC(=O)Nc3ccc4c(c3)OCO4)cc2CC1=O | -1 | nt | nt
CC(C)(C)OC(=O)NC1(/C=N/NC(=O)CCCCCCC(=O)O)CCCC1 | 0 | -3 | -21
Cc1noc(C)c1S(=O)(=O)Nc1ccc2c(c1)CC(=O)N([C@@H](C)CO)C[C@@H](C)[C@@H](CN(C)Cc1ccc(Cl)c(Cl)c1)O2 | nt | -9 | 61*
O=C(NO)c1cccc(C(=O)N/N=C/c2ccncc2Br)c1 | -5 | -12 | -6
CCCCCCC/C=N/NC(=O)CCCCC(=O)NO | 1 | -4 | -2
C[C@H]1CN([C@@H](C)CO)C(=O)Cc2cc(NS(=O)(=O)c3ccc(Cl)cc3)ccc2O[C@H]1CN(C)Cc1ccc(Oc2ccccc2)cc1 | -1 | -10 | 7

High-throughput results deposited in PubChem BioAssay by Broad Institute.
